Test results as given in ChEMBL document CHEMBL1153370, “New pyridazine derivatives: synthesis, chemistry and biological activity” (2009).

How the values were obtained:
Type in all cases: functional
Staphylococcus aureus [1] = assay: Antibacterial activity Staphylococcus aureus ATCC 25923 after 24 hrs at 30 degC by agar diffusion technique
Summary of the method: (§1)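 Agar diffusion method. Bacteria were maintained on Mueller Hinton agar, and the agar medium was inoculated with each test organism. Plates were incubated 24 h at 30 °C, then the diameter of the inhibition zone was measured in mm and reported as the mean diameter.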

Micrococcus luteus [2] = assay: Antibacterial activity Sarcina lutea ATCC 9341 after 24 hrs at 30 degC by agar diffusion technique; summary of the method: as §1
Bacillus subtilis [3] = assay: Antibacterial activity Bacillus subtilis after 24 hrs at 30 degC by agar diffusion technique; summary of the method: as §1
Pseudomonas aeruginosa [4] = assay: Antibacterial activity Pseudomonas aeruginosa after 24 hrs at 30 degC by agar diffusion technique; summary of the method: as §1
Escherichia coli [5] = assay: Antibacterial activity Escherichia coli ATCC 25922 after 24 hrs at 30 degC by agar diffusion technique; summary of the method: as §1
Candida albicans = assay: Antifungal activity Candida albicans ATCC 10231 after 48 hrs at 28 degC by agar diffusion technique
Summary of the method: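 Fungi were maintained on Mueller Hinton agar and tested by diffusion on agar seeded with the organism. After 48 h incubation at 28 °C, the inhibition zone diameter (mm, mean) was measured.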

Staphylococcus aureus [6] = assay: Antibacterial activity Staphylococcus aureus ATCC 25923 at 30 ug/disk after 24 hrs at 30 degC by agar diffusion technique; conditions: ATCC 25923, 24 h, read-out: Diameter of inhibition zone; summary of the method: as §1
Micrococcus luteus [7] = assay: Antibacterial activity Sarcina lutea ATCC 9341 at 30 ug/disk after 24 hrs at 30 degC by agar diffusion technique; conditions: ATCC 9341, 24 h, read-out: Diameter of inhibition zone; summary of the method: as §1
Bacillus subtilis [8] = assay: Antibacterial activity Bacillus subtilis at 30 ug/disk after 24 hrs at 30 degC by agar diffusion technique; conditions: read-out: Diameter of inhibition zone; summary of the method: as §1
Pseudomonas aeruginosa [9] = assay: Antibacterial activity Pseudomonas aeruginosa at 30 ug/disk after 24 hrs at 30 degC by agar diffusion technique; conditions: read-out: Diameter of inhibition zone; summary of the method: as §1
Escherichia coli [10] = assay: Antibacterial activity Escherichia coli ATCC 25922 at 30 ug/disk after 24 hrs at 30 degC by agar diffusion technique; conditions: ATCC 25922, 24 h, read-out: Diameter of inhibition zone
Summary of the method: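 Agar diffusion method; organisms kept on Mueller Hinton agar, and agar media were inoculated with the test culture. Bacterial plates incubated 24 h at 30 °C, then diameter of the inhibition zone measured in mm (mean diameter).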

SMILES | Diameter of inhibition zone (Staphylococcus aureus [1]) [mm] | Diameter of inhibition zone (Micrococcus luteus [2]) [mm] | Diameter of inhibition zone (Bacillus subtilis [3]) [mm] | Diameter of inhibition zone (Pseudomonas aeruginosa [4]) [mm] | Diameter of inhibition zone (Escherichia coli [5]) [mm] | Diameter of inhibition zone (Candida albicans) [mm] | zone of inhibition at 30 µg/disc (Staphylococcus aureus [6]) [mm] | zone of inhibition at 30 µg/disc (Micrococcus luteus [7]) [mm] | zone of inhibition at 30 µg/disc (Bacillus subtilis [8]) [mm] | zone of inhibition at 30 µg/disc (Pseudomonas aeruginosa [9]) [mm] | zone of inhibition at 30 µg/disc (Escherichia coli [10]) [mm]
COC(=O)[C@H]1[C@H](C(=O)OC)[C@H](C(=O)c2ccc(F)cc2)N2N=CC=C[C@@H]12 | 29 | 51 | 35 | 17 | 35 | 27 |  |  |  |  | 
O=C(N[C@H](CO)[C@H](O)c1ccc([N+](=O)[O-])cc1)C(Cl)Cl [CHLORAMPHENICOL] |  |  |  |  |  |  | 30 | 40 | 26 | 19 | 25
COC(=O)[C@H]1[C@H](C(=O)OC)[C@H](C(=O)c2ccc(C)cc2)N2N=CC=C[C@@H]12 | 47 | 59 | 38 | 17 | 37 | 29 |  |  |  |  | 
O=C(c1ccc(F)cc1)[C@H]1[C@@H]2C(=O)N(c3ccccc3)C(=O)[C@@H]2[C@@H]2C=CC=NN21 | 27 | 63 | 28 | 16 | 25 | 25 |  |  |  |  | 
COC(=O)[C@H]1[C@H](C(=O)OC)[C@H](C(=O)c2ccc(Cl)cc2)N2N=CC=C[C@@H]12 | 23 | 54 | 36 | 15 | 31 | 27 |  |  |  |  | 
Cc1ccc(C(=O)[C@H]2[C@@H]3C(=O)N(c4ccccc4)C(=O)[C@@H]3[C@@H]3C=CC=NN32)cc1 | 31 | 73 | 37 | 18 | 24 | 29 |  |  |  |  | 
N#C[C@H]1C[C@@H](C(=O)c2ccc(Cl)cc2)N2N=CC=C[C@@H]12 | 30 | 57 | 29 | 14 | 28 | 35 |  |  |  |  | 
Cc1ccc(C(=O)[C@@H]2C[C@H](C#N)[C@@H]3C=CC=NN23)cc1 | 46 | 67 | 39 | 19 | 23 | 30 |  |  |  |  | 
CCOC(=O)c1cc(C(=O)c2ccc(Cl)cc2)n2ncccc12 | 25 | 48 | 25 | 20 | 33 | 30 |  |  |  |  | 
COC(=O)c1c(C(=O)OC)c2cccnn2c1C(=O)c1ccc(Cl)cc1 | 30 | 57 | 26 | 18 | 31 | 24 |  |  |  |  | 
CCOC(=O)c1cc(C(=O)c2ccc(F)cc2)n2ncccc12 | 27 | 48 | 22 | 20 | 23 | 22 |  |  |  |  | 
O=C(C[n+]1ccccn1)c1ccc(F)cc1.[Br-] | 38 | 61 | 31 | 20 | 31 | 19 |  |  |  |  | 
N#C[C@H]1C[C@@H](C(=O)c2ccc(F)cc2)N2N=CC=C[C@@H]12 | 26 | 50 | 27 | 14 | 20 | 23 |  |  |  |  | 
Cc1ccc(C(=O)C[n+]2ccccn2)cc1.[Br-] | 47 | 81 | 40 | 20 | 25 | 27 |  |  |  |  | 
CCOC(=O)c1cc(C(=O)c2ccc(C)cc2)n2ncccc12 | 40 | 56 | 37 | 18 | 25 | 28 |  |  |  |  | 
O=C(c1ccc(Cl)cc1)[C@H]1[C@@H]2C(=O)N(c3ccccc3)C(=O)[C@@H]2[C@@H]2C=CC=NN21 | 28 | 54 | 28 | 18 | 28 | 34 |  |  |  |  | 
COC(=O)[C@@H]1[C@H](C(=O)OC)[C@H](C(=O)c2ccc(Cl)cc2)N2N=CC=C[C@@H]12 | 33 | 56 | 39 | 18 | 32 | 25 |  |  |  |  | 
COC(=O)[C@@H]1[C@H](C(=O)OC)[C@H](C(=O)c2ccc(C)cc2)N2N=CC=C[C@@H]12 | 41 | 62 | 39 | 19 | 37 | 30 |  |  |  |  | 
O=C(C[n+]1ccccn1)c1ccc(Cl)cc1.[Br-] | 36 | 57 | 32 | 20 | 36 | 29 |  |  |  |  | 
COC(=O)c1c(C(=O)OC)c2cccnn2c1C(=O)c1ccc(F)cc1 | 27 | 52 | 23 | 15 | 21 | 21 |  |  |  |  | 
COC(=O)[C@@H]1[C@H](C(=O)OC)[C@H](C(=O)c2ccc(F)cc2)N2N=CC=C[C@@H]12 | 29 | 60 | 37 | 18 | 35 | 24 |  |  |  |  | 
COC(=O)c1c(C(=O)OC)c2cccnn2c1C(=O)c1ccc(C)cc1 | 46 | 65 | 26 | 19 | 25 | 29 |  |  |  |  | 
